Screening data (PubChem BioAssay)
KLK5 inh: kallikrein 5 (human) inhibition; inhibition, % at 5 µM; Q9Y337; recombinant hK5, fluorogenic AMC substrate cleavage; AID 873; 210,000 compounds, 0.59% hits;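 active = inhibition of 40% or more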;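 also: 0% = enzyme controls without compound and 100% = no-enzyme blanks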
Target sequence (Q9Y337 67-293 limits assumed): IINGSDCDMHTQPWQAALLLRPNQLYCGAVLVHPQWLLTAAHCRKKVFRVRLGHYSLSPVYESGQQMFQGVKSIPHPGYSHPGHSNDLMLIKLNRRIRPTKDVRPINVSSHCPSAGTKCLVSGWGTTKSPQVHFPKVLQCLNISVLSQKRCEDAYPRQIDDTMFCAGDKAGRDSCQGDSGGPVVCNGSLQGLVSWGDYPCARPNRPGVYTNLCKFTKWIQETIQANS
Thrombin inh: blocks human thrombin protease activity | P00734 | alpha-thrombin, Boc-VPR-AMC fluorogenic substrate cleavage | inhibition, % at 5 µM | 220,000 compounds, 0.26% hits | AID 1046;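 active = inhibition at or above 40%; inactive = inhibition below 40%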;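 also: 0% = enzyme with no compound and 100% = wells without enzyme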
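Material: human alpha-thrombin enzyme / Medium: pH 7.5 Tris (50 mM) with NaCl 150 mM, Tween 20 0.05% / Compound: single-point dosing at 5 µM, 0.2% DMSO / Incubation: enzyme reaction carried out at room temperature / Detection: AMC fluorescence, 355/460 nm / Read-out basis: percent inhibition scaled between no-compound controls and no-enzyme blanks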
FXIa inh 1536: inhibitors of human coagulation factor XIa. purified FXIa, Boc-Glu-Ala-Arg-AMC fluorogenic substrate. inhibition, % at 5 µM. AID 798. 220,000 compounds, 0.14% hits. P03951;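 active = inhibition of at least 40%; inactive = inhibition below 40%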;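 also: fluorescence of freed AMC excited at 355 nm; 0% = enzyme without compound and 100% = no enzyme blank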
Redox H2O2 prof: compounds producing H2O2 with reducing agent – biochemical, NIH compound library profiling, artefact control for MLSCN library redox annotation, primary screen; activation, % at 10 µM; DTT-dependent redox cycling H2O2, phenol red/HRP absorbance; 100% = 100 µM peroxide control, 0% = buffer; 200,000 compounds, 0.03% hits;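 active = activation of at least 50% relative to the plate's high and low controls in the primary single-dose screen; inactive = activation below 50%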;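 also: compound incubated with DTT at 0.8 mM final as the reducing agent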
S1P3 antag: antagonists of human S1P3 receptor; AID 485; CHO S1P3 NFAT-BLA reporter, FRET fluorescence, antagonist mode; Q99500; 170,000 compounds, 0.27% hits; inhibition, % at 4.98 µM;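 active = inhibition above the plate cutoff, the mean inhibition of test wells on that plate plus 3 SD, cut at about 28% in these data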;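 also: cells challenged with S1P at its EC80 of 0.8 µM; blue over green emission ratio from cleaved BLA substrate after 4 h stimulation; 0% = S1P-stimulated wells and 100% = unstimulated DMSO-only wells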
FXIIa inh: inhibitors of human coagulation factor XIIa. 220,000 compounds, 0.3% hits. purified FXIIa, Boc-QGR-AMC fluorogenic substrate, 2 h. inhibition, % at 5 µM. AID 800. P00748; in the data active = inhibition above about 40%;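 also: 0% = enzyme with no compound and 100% = blank without enzyme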
The depositor's hits bear a star; nt = no result given. Shown are actives, neighbours in structure and some others; about 1.2% of the full set was active somewhere.

SMILES	KLK5 inh	Thrombin inh	FXIa inh 1536	Redox H2O2 prof	S1P3 antag	FXIIa inh
COC(=O)c1ccccc1-n1c(C)nc2ccccc2c1=O	82*	28	3	3	-12	17
Cc1cc(N2CCCC2)ccc1C=C(C#N)C#N	48*	-9	31	0	-13	36
CCc1c(C)nc(N)nc1N1N=C1SCC(=O)OC	-28	0	-9	0	-4	-10
CCCC[N+]12CCC(CC1)C(Cc1ccccc1)C2 (stereo unspecified)	1	-6	0	nt	-8	8
Cc1ccc(CN(Cc2ccccc2)C(=S)NCC(=O)N2CCC3(CC2)OCCO3)o1	-1	-4	-1	1	22	15
O=C(c1cccnc1)c1cc2ccccc2[nH]1	-6	-6	-3	0	-5	-1
CC(C)[C@]12O[C@H]1[C@@H]1O[C@]13[C@]1(O[C@H]1C[C@H]1C4=C(CC[C@@]13C)C(=O)OC4)[C@@H]2O	nt	nt	nt	nt	105*	nt
Clc1ccc(OCC#CCN2CCCCCC2)cc1	nt	-3	2	0	9	9
COc1cc2c(cc1/C=C/[N+](=O)[O-])OCO2	40*	16	42*	1	-3	39
Cc1ccc2c(c1)C1CN(C)CCC1N2C(=O)c1cn(-c2ccccc2)nc1-c1ccccc1 (stereo unspecified)	-5	80*	-6	-1	-5	8
CCc1c(C)nc(N)nc1N1N=C1SCC#N	7	0	32	0	nt	58*
Cc1nc2ccccc2n1C1CCN(Cc2nnnn2CCc2ccccc2)CC1	-2	-4	-13	2	14	43*
Cc1ncc(CN2CCCC(C(=O)c3sccc3C)C2)s1 (stereo unspecified)	-2	1	1	0	-6	5
O=C(c1ccc(-c2ccccc2)cc1)C1CCCN(Cc2ccn[nH]2)C1 (stereo unspecified)	3	-12	0	-1	10	11
CCCCN1C(=O)NC(=O)C2(Cc3c(nc4ccccn4c3=O)N3CCc4ccccc4C32)C1=O (stereo unspecified)	-1	45*	5	1	8	10
Cc1cc(OCCN2CC2)c2ccccc2n1	3	1	2	nt	-8	8
O=c1[nH]c(=S)n(-c2ccc(Cl)cc2)c(O)c1/C=N/N1CCOCC1	-7	-5	6	nt	-3	6
COc1ccc(CC2C(=O)NC(=O)N(c3ccccc3)C2=O)c(OC)c1 (stereo unspecified)	9	3	12	0	74*	16
O=P(C(c1c[nH]c2ccccc12)N1CCOCC1)(N1CCOCC1)N1CCOCC1 (stereo unspecified)	43*	1	-4	-5	-7	6
c1ccc(CCn2nnnc2CN2CCC(n3nnc4ccccc43)CC2)cc1	-6	4	2	0	-4	12
O=C(C1CC(c2ccc(F)cc2)=NO1)N1CCC2(CC1)OCCO2 (stereo unspecified)	-3	-3	-10	-1	nt	-3
Cc1ccc(C2C(S(C)(=O)=O)=C(O)C(=O)N2c2ccccc2)cc1 (stereo unspecified) (tested in a mixture with another compound)	44*	0	2	0	28	17
CN1CCCC(C(=O)c2ccc(Cl)cc2)C1 (stereo unspecified)	4	-2	-2	0	-9	11
Cc1ccc2c(c1)C1CN(C)CCC1N2C(=O)c1cccnc1Cl (stereo unspecified)	2	1	2	nt	-6	8
Cc1nn(CCC#N)c2c1P(=S)(N1CCCC1)OC(c1ccc(F)cc1)=N2 (stereo unspecified)	-16	-3	-7	2	74*	6
COc1c2c(cc3c1OCO3)CC[N+](C)=C2	-1	-1	-1	0	-3	5
O=C(C1CC(c2ccc(Cl)c(Cl)c2)=NO1)N1CCC2(CC1)OCCO2 (stereo unspecified)	6	7	2	-1	-12	48*
CCCCN1C(=O)NC(=O)C2(Cc3c(nc4c(C)cccn4c3=O)N3CCc4ccccc4C32)C1=O (stereo unspecified)	-13	-1	-13	3	-9	-14
